# Most compounds without a hit are left out; they make up all but 1.9% or so of the library.
# MBD2 inh: blocks human MBD2 binding to methylated DNA; inhibition, % at 4.4 µM; 370,000 tested, 0.31% active; AID 686964; Q9UBB5; TR-FRET, MBD2 binding to methylated oligonucleotide; in the data active = inhibition above about 13%
# Casp6 inh: caspase-6 (human) enzyme inhibition; P55212; purified caspase-6, Z-VEID-R110 cleavage fluorescence; inhibition, % at 12.5 µM; 350,000 tested, 0.53% active;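 active = mean inhibition across replicates at least about 35%, with every replicate also reaching that limit, limit read from the data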;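 also: 0% = median of neutral control wells and 100% = no fluorescence left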
# NSD2 HMT inh: NSD2 (human) methyltransferase inhibition; 310,000 tested, 0.54% active; inhibition, % at 12.5 µM; NSD2 peptide methylation, AlphaScreen, 120 min; AID 743445; in the data active = inhibition above about 50%
# TDP2 inh: TDP2 (human) inhibition, absorbance primary screen | 370,000 tested, 0.34% active | AID 720702 | recombinant TDP2, T5PNP hydrolysis, p-nitrophenol absorbance 415 nm | inhibition, % at 12.8 µM;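 active = inhibition above the mean of all tested compounds plus 3 SD, set per campaign, cut at about 25% in these data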;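 also: 0% = DMSO with enzyme and 100% = buffer with substrate but no TDP2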
# Target sequence (O95551 whole entry, looked up): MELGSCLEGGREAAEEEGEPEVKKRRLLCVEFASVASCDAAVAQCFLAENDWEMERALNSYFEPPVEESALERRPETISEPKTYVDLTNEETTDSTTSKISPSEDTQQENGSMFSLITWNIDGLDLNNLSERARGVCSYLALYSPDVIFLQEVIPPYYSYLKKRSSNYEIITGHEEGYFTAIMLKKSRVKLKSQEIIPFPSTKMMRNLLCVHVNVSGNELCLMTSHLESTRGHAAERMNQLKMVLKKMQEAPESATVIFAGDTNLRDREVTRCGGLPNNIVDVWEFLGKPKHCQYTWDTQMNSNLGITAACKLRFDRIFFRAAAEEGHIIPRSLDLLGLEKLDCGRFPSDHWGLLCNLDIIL
#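 test system = human TDP2 enzyme | input = TDP2 enzyme at 120 nM final | medium = 50 mM Tris-HCl pH 7.5 with Mg2+, KCl, DTT, BSA | also added = T5PNP substrate, 5 mM | times = 2 h at 37 °C | technique = epi absorbance | benchmarks = high control without enzyme, low control DMSO plus TDP2 | replication = each compound tested once, singlicate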
# UHRF1 MBD2 ctr: UHRF1 methyl-DNA binding inhibition. Q96T88. UHRF1 binding to methylated oligo, TR-FRET. inhibition, % at 4.4 µM. 370,000 tested, 0.75% active. AID 687016; in the data active = inhibition above about 21%;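 also: UHRF1 SRA domain binding a hemimethylated CpG hairpin DNA probe; 0% = median of test compound wells and 100% = reference inhibitor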
# LEDGF integ inh: blocks HIV-1 LEDGF/p75-dependent DNA integration; TR-FRET IN-LEDGF/p75 DNA integration, Eu/Cy5; inhibition, % at 3.7 µM; 370,000 tested, 0.64% active; AID 743269;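 active = inhibition above the screen-wide mean plus 3 SD, cut at about 13% in these data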;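 also: signal is the Cy5 over europium emission ratio at 671 and 618 nm; 0% = plate median of compound wells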
# Numbers without * were called inactive; · = not tested or not shown.
SMILES,MBD2 inh,Casp6 inh,NSD2 HMT inh,TDP2 inh,UHRF1 MBD2 ctr,LEDGF integ inh
CCSc1nnc(NC(=O)CSc2sc3c(O)cc(=O)[nH]c3c2C#N)s1,10.8,44.1*,33.4,-0.8,31.5*,-0.8
Oc1c(Br)cc(/C=N/n2c(-c3ccccc3)n[nH]c2=S)cc1Br,0.2,-0.3,5.1,5.6,0.1,-1.2
CCOc1ccc(S(=O)(=O)Nc2cc(NS(=O)(=O)c3ccc(OCC)cc3)cc(C(=O)O)c2)cc1,4.0,70.1*,25.1,1.9,0.6,-2.2
COc1ccc(NC(=O)N(C)C[C@H]2OCCCC[C@@H](C)Oc3ccc(NS(=O)(=O)c4cn(C)cn4)cc3C(=O)N([C@H](C)CO)C[C@@H]2C)cc1,·,59.9*,·,·,·,·
Nc1c(C(=O)OCC(=O)Nc2ccccc2Br)[nH]c(=O)[nH]c1=O,1.3,1.4,2.4,6.6,-9.4,1.3
Cc1ccc(S(=O)(=O)N(C)C[C@@H]2Oc3ccc(NC(=O)Nc4cccc5ccccc45)cc3CC(=O)N([C@@H](C)CO)C[C@H]2C)cc1,·,-0.1,·,·,·,·
COc1ccc(-c2cc(C(=O)Nc3ccc(S(=O)(=O)Nc4onc(C)c4C)cc3)c3ccccc3n2)cc1,2.7,7.7,25.0,4.8,2.6,60.2*
COC(=O)c1ccc(COc2cc([N+](=O)[O-])cc3cccnc23)o1,-10.0,37.6*,18.4,0.0,-1.2,3.2
C[C@H](CO)N1C[C@H](C)[C@@H](CN(C)C(=O)Nc2ccc(C(F)(F)F)cc2)OCCCC[C@H](C)Oc2ccc(NC(=O)CCC(F)(F)F)cc2C1=O,·,2.1,·,·,·,·
C[C@@H](NC(=O)C[C@@H]1CC[C@@H]2[C@H](COC[C@@H](O)CN2Cc2ccc(C(F)(F)F)cc2)O1)c1ccccc1,·,1.2,·,·,·,·
CO[C@H]1CN(C)C(=O)c2cc(NC(=O)C3CCOCC3)ccc2OC[C@@H](C)N(Cc2nccs2)C[C@H]1C,·,0.9,·,·,·,·
C[C@@H]1CN([C@@H](C)CO)C(=O)c2cccc(NC(=O)c3nc4ccccc4s3)c2O[C@H]1CN(C)C(=O)NC1CCCCC1,·,1.5,·,·,·,·
COc1cccc2c(SCC(=O)N/N=C/c3ccc(O)c(O)c3)cc(C)nc12,0.0,·,132.0*,-8.6,7.8,10.1
CN1c2ccccc2Sc2cc(N)ccc21,3.3,54.5*,5.7,-4.3,-0.5,-3.4
N#Cc1ccc(-c2csc(NC3=NCCCCC3)n2)cc1,2.6,7.2,-0.1,4.6,39.4*,0.8
CC(C)CN(C(=O)COC(=O)/C=C/c1ccccc1)C1CCS(=O)(=O)C1 (stereo not drawn),-2.6,39.0*,1.8,2.1,-2.9,-1.6
CC(=O)c1cccc(NC(=O)C2(c3ccccc3)CC2(Cl)Cl)c1 (stereo not drawn),3.8,-2.2,-4.9,-8.3,25.2*,-0.9
CCOC(=O)C1CCN(C2=C(NS(=O)(=O)c3ccc(Cl)cc3)C(=O)c3ccccc3C2=O)CC1,-6.8,0.0,66.9*,17.8,-9.2,1.6
COc1ccc2nc3cc(Cl)ccc3c(Nc3cc(C(C)C)c(O)cc3C)c2c1,-1.2,-2.8,-3.6,1.7,1.4,-2.5
CCCSc1nc(C)c2cc(C)cc(C)c2n1,7.6,·,·,-6.6,2.7,1.7
COc1ccc(NC(=O)Cn2c(=O)n(CC3CCCO3)c(=O)c3ccccc32)c(OC)c1 (stereo not drawn),8.1,-2.1,-0.7,-1.9,21.6*,5.4
C[C@H]1CN([C@@H](C)CO)C(=O)c2cc(-c3ccccc3F)cnc2O[C@@H]1CN(C)Cc1cccc(F)c1,·,3.0,·,·,·,·
COCCOC(=O)N1C(=O)[C@@]2(c3cc(C#Cc4ccc(OC)cc4)ccc31)[C@H](C(=O)N1CCN(c3ncccn3)CC1)[C@H]1C(=O)O[C@H](c3ccccc3)[C@H](c3ccccc3)N1[C@@H]2c1ccccc1OCCO,·,0.1,·,·,·,·
CCCN1[C@H](C(=O)NCc2cccc(OC)c2)[C@@H](CO)[C@@H]2Cn3c(ccc(C4=CCCC4)c3=O)[C@@H]21,·,0.1,·,·,·,·
NC(=O)C1CCN(C(=O)COc2cccc3ccccc23)CC1,-2.2,0.4,·,1.0,40.1*,-3.4
Cc1nn(C)c(C)c1/C=C/C(=O)O,12.9,1.3,-0.6,-1.1,39.4*,3.7
O=C(O)C1=NN(c2cc(Cl)c(S(=O)(=O)O)cc2Cl)C(=O)C1,6.8,29.1,·,2.4,30.9*,10.9
O=C(O)C1CCN(C(=O)c2cccc3ccccc23)CC1,-4.7,-4.6,-1.5,3.7,29.6*,-0.6
COc1ccc(Cn2c(NC(=O)c3ccccc3)nc(Cc3ccccc3)c2Cc2ccccc2)c(OC)c1,-1.8,·,·,-3.3,0.1,4.6

# Source: PubChem BioAssay
